According to ChEMBL document CHEMBL4190396, “Discovery of Novel Small-Molecule Inhibitors of NF-κB Signaling with Antiinflammatory and Anticancer Properties” (J Med Chem, 2018):
pIC50: −log10 of the molar value. Calls of active or inactive are those of the source. The calls are words filed in the database; no cut-off is given here.

Key:
HeLa [1] = assay: Cell cycle arrest in human HeLa cells assessed as accumulation at S phase at 10 uM after 24 hrs by propidium iodide staining based flow cytometry (reference value: 34.9%); type: functional
Procedure, shortened: (§1)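 HeLa cells, 3×10^5/well, attached overnight, switched to serum-free medium for synchronisation, then DMSO or 5, 10, 20 µM for 24 h; cells fixed, PI-stained, G0/G1, S and G2/M fractions by flow cytometry; n = 3, mean ± SD.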

RAW264.7 [2] = assay: Antiinflammatory activity in mouse RAW264.7 cells assessed as decrease in LPS-induced TNFalpha production preincubated for 30 mins followed by LPS stimulation measured after 18 hrs by ELISA; type: functional, cell-based
Procedure, shortened: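 RAW 264.7 cells, 1.5×10^6/well, 24 h, medium refreshed; pretreated with increasing compound 30 min, then LPS 100 ng/mL for 18 h; supernatant TNF-α quantified by sandwich ELISA against recombinant mouse standards.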

RAW264.7 [3] = assay: Inhibition of LPS-induced PI3K phosphorylation in mouse RAW264.7 cells at 1 to 10 uM preincubated for 1 hr followed by LPS stimulation for 15 to 30 mins by Western blot method; type: cell-based
Procedure, shortened: (§2)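 RAW 264.7 cells, 3×10^6 per dish overnight, pretreated 1 h with 1, 5 or 10 µM, then LPS 100 ng/mL for 15 or 30 min; nuclear/cytoplasmic lysates (20–30 µg) run on 10% SDS-PAGE, immunoblotted for phospho/total proteins, GAPDH loading control, ECL, densitometry; three independent experiments.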

[4] = target: Inhibitor of nuclear factor kappa-B kinase subunit alpha/beta (Mus musculus) (UniProt Q60680+O88351); assay: Inhibition of IKK-alphabeta in mouse RAW264.7 cells assessed as reduction in LPS-induced IKK-alphabeta phosphorylation at 1 to 10 uM preincubated for 1 hr followed by LPS stimulation for 15 to 30 mins by Western blot method; type: cell-based; procedure, shortened: as §2
HeLa [5] = assay: Cell cycle arrest in human HeLa cells assessed as accumulation at G2/M phase at 10 uM after 24 hrs by propidium iodide staining based flow cytometry (reference value: 15.7%); type: functional; procedure, shortened: as §1
[6] = Inhibition of LPS-induced NFkappaB activation in mouse RAW264.7 cells assessed as reduction in nitric oxide production after 18 hrs by DAN assay; type: cell-based; conditions: RAW264.7, 18 h
Procedure, shortened: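 RAW 264.7 cells at 2×10^5 cells/mL, 24 h, medium refreshed, then LPS 100 ng/mL with or without graded compound for 18 h; nitrite in medium reacted with 2,3-diaminonaphthalene (0.05 mg/mL in 0.62 M HCl), 15 min in dark, as NO readout. n = 3, mean ± SD.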

TLR2/TLR6 (Homo sapiens) = TLR2/TLR6 (Homo sapiens) (UniProt O60603+Q9Y2C9); assay: Antagonist activity at human TLR2/6 expressed in HEK293 cells assessed as decrease in Pam2CSK4-induced NF-kappaB activation-mediated SEAP production at 10^-9 to 10^-5 M after 24 hrs by Quanti-blue-based assay; type: cell-based
Procedure, shortened: (§3)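 HEK293 cells stably carrying a human TLR plus an NF-κB-driven SEAP reporter, seeded 5×10^4/well for 24 h at 37 °C, then stimulated: Pam3CSK4 100 µg/mL (TLR1/2), Pam2CSK4 100 µg/mL, poly I:C 5 µg/mL (TLR3), LPS 20 ng/mL (TLR4), flagellin 100 ng/mL (TLR5), R848 1 µg/mL (TLR7, TLR8), CpG-ODN2006 1 µg/mL (TLR9). After 24 h with compound, supernatant mixed with QUANTI-Blue, 1 h 37 °C, OD 620 nm.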

HeLa [7] = assay: Cell cycle arrest in human HeLa cells assessed as accumulation at G2/M phase at 5 uM after 24 hrs by propidium iodide staining based flow cytometry (reference value: 15.7%); type: functional; procedure, shortened: as §1
[8] = target: T1, Toll-like receptor 7 (Homo sapiens) (UniProt Q9NYK1); assay: Antagonist activity at human TLR7 expressed in HEK293 cells assessed as decrease in R848-induced NF-kappaB activation-mediated SEAP production at 10^-9 to 10^-5 M after 24 hrs by Quanti-blue-based assay; type: cell-based; procedure, shortened: as §3
T1 sequence (whole entry): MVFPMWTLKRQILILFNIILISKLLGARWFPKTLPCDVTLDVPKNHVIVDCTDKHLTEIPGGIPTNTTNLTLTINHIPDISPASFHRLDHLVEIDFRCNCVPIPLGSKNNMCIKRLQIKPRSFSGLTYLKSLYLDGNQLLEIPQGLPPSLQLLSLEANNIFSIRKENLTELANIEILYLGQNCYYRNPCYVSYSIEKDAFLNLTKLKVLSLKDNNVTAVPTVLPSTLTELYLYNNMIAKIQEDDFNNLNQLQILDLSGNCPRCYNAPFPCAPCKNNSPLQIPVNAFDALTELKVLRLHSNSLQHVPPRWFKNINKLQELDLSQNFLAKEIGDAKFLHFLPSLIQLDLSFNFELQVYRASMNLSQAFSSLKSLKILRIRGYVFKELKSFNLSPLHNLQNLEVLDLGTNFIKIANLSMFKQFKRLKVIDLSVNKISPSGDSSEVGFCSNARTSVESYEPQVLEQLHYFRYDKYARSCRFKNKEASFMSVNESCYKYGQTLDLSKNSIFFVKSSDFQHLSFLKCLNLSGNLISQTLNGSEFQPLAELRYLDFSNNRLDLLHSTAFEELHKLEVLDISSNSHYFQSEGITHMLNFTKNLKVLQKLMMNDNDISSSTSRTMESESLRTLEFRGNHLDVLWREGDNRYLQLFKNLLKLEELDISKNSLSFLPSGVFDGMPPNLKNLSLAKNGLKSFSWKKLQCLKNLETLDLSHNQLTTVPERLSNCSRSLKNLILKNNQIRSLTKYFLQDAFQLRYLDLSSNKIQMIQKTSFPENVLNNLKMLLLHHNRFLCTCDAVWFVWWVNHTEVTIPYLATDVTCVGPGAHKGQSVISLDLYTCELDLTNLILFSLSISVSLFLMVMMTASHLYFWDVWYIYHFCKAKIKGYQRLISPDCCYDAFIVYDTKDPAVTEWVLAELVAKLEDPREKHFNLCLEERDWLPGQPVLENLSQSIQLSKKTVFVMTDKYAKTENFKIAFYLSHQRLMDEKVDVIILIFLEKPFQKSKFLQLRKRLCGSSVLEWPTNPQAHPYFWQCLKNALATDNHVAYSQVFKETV

HMEC = assay: Cytotoxicity against HMEC up to 40 uM after 24 to 48 hrs by WST1 assay; type: cell-based; conditions: human
[9] = target: Toll-like receptor 9 (Homo sapiens) (UniProt Q9NR96); assay: Antagonist activity at human TLR9 expressed in HEK293 cells assessed as decrease in CpG-ODN2006-induced NF-kappaB activation-mediated SEAP production at 10^-9 to 10^-5 M after 24 hrs by Quanti-blue-based assay; type: cell-based; procedure, shortened: as §3
Chain of Toll-like receptor 9 (Homo sapiens) (Q9NR96 whole entry): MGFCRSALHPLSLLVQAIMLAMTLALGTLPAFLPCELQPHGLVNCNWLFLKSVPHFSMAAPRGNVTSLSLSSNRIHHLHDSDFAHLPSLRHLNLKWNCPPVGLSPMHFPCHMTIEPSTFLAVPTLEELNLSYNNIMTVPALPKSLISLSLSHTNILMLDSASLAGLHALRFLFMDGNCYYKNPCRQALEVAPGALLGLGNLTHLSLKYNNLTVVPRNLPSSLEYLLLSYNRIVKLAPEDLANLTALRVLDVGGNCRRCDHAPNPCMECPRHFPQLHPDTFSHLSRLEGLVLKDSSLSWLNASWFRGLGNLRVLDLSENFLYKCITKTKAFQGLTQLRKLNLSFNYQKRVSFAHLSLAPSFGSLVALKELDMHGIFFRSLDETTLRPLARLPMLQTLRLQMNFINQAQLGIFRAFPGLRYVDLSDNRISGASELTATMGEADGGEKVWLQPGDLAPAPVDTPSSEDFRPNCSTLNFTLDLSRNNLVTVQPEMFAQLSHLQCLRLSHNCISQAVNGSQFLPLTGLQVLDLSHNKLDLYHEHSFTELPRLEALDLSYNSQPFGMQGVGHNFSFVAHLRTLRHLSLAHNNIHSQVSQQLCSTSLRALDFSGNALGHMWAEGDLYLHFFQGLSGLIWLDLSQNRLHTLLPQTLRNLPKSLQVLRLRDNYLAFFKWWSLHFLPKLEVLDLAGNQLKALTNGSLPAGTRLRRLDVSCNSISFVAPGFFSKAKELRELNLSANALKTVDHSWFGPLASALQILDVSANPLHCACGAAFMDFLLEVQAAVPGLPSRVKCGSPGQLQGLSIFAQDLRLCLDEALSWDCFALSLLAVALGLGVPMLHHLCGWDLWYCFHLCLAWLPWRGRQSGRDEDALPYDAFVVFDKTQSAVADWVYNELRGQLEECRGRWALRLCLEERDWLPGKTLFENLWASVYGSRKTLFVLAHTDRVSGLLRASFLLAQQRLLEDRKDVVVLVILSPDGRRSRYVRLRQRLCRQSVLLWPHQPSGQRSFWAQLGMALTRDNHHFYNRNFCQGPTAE

HeLa [10] = assay: Induction of apoptosis in human HeLa cells after 24 hrs by Annexin-V FITC/propidium iodide staining based flow cytometry; type: functional, cell-based
Procedure, shortened: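 HeLa cells, 3×10^5/well, attached 24 h, then DMSO or 5, 10, 20 µM for 24 h; harvested with EDTA-free 0.25% trypsin, Annexin V-FITC/PI double stained, flow cytometry; early plus late apoptotic fractions counted; three independent experiments.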

For `O=C(NNC(=O)c1csc(-c2ccc(Cl)cc2Cl)n1)c1ccccn1`, the Activity (HeLa [1]) was 41.7%, the Activity (RAW264.7 [2]) was “Dose-dependent effect” and the inhibition (RAW264.7 [3]) was “Active”. The inhibition [4] was “Active”, the Activity (HeLa [5]) was 3.6% and the pIC50 [6] was 7.10. The inhibition (TLR2/TLR6 (Homo sapiens)) was “Active”, the Activity (HeLa [7]) was 13.8% and the inhibition [8] was “Active”. For the same compound, the Activity (HMEC) was “Non-Toxic”, the inhibition [9] was “Active” and the Activity (HeLa [10]) was “Dose-dependent effect”.
